Assay results reported in ChEMBL document CHEMBL3352487, “Synthesis, antibacterial activity, and biological evaluation of formyl hydroxyamino derivatives as novel potent peptide deformylase inhibitors against drug-resistant bacteria” (Eur J Med Chem, 2014).
Values after ≈ are worked out from the molar mass of the structure shown.

How the values were obtained:
[1] = tested on: Staphylococcus aureus; experiment: Antimicrobial activity against Staphylococcus aureus isolate A53 after 24 hrs by broth microdilution method; assay type: functional; settings: isolate A53, 24 h
Method in brief: (§1)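 Broth microdilution following NCCLS M7-A4, using ATCC strains and clinical isolates from a provincial hospital.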

[2] = tested on: Moraxella catarrhalis; experiment: Antimicrobial activity against Moraxella catarrhalis 1502 after 24 hrs by broth microdilution method; assay type: functional; settings: Moraxella catarrhalis, 1502, 24 h
Method in brief: (§2)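 Broth microdilution following NCCLS M7-A4; ATCC strains and clinical isolates from a provincial hospital.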

[3] = Cmax in Sprague-Dawley rat at 25 mg/kg, po; assay type: ADME, organism-based; parameters: dose 25 mg/kg, route oral; settings: in vivo
[4] = Stability of the compound in artificial intestinal juice measured every 2 hrs for 12 hrs by HPLC analysis; assay type: physicochemical; settings: simulated gi fluid
[5] = tested on: Mus musculus; experiment: Acute toxicity in KM mouse assessed as spleen abnormality at 250 mg/kg, iv measured for 14 days by necropsy; assay type: organism-based; parameters: dose 250 mg/kg, route intravenous; settings: in vivo, 336 h
Method in brief: (§3)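 Outbred KM mice (SPF, 20–25 g; nine male, ten female) given a single tail-vein injection of 100 or 250 mg/kg in PBS pH 6.5 with 20% DMSO over about 60 s. Behaviour, weight, coat colour, anal temperature, food and water intake, and urine and stool weight followed for 14 days. On day 14, gross necropsy of skin, lungs, heart, liver, kidneys and spleen.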

[6] = tested on: Staphylococcus aureus; experiment: Antimicrobial activity against Staphylococcus aureus isolate PAV 5 after 24 hrs by broth microdilution method; assay type: functional; settings: isolate PAV 5, 24 h; method in brief: as §2
[7] = tested on: Staphylococcus aureus; experiment: Antimicrobial activity against Staphylococcus aureus MRSA08-12 in peritonitis mouse model assessed as mortality of host at 10 mg/kg, iv as single dose relative to control; assay type: functional
Method in brief: (§4)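 Outbred KM mice (20–25 g) infected i.p. with a 90–100% lethal dose (5 × 10^7 CFU/mL) in 0.5 mL brain heart infusion broth with 5% mucin. Single i.v. dose of 1.25–20 mg/kg in 20% DMSO, 0.1 mL. Ten mice per dose; daily monitoring for 14 days; ED50 from cumulative mortality by Bliss's method.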

[8] = tested on: Staphylococcus aureus; experiment: Antimicrobial activity against Staphylococcus aureus isolate MN 1255 after 24 hrs by broth microdilution method; assay type: functional; settings: isolate MN 1255, 24 h; method in brief: as §2
[9] = tested on: Staphylococcus aureus; experiment: Antimicrobial activity against Staphylococcus aureus isolate 306 after 24 hrs by broth microdilution method; assay type: functional; settings: isolate 306, 24 h; method in brief: as §2
[10] = tested on: Mus musculus; experiment: Acute toxicity in KM mouse assessed as abnormal behaviour at 100 mg/kg, iv measured for 14 days; assay type: organism-based; parameters: dose 100 mg/kg, route intravenous; settings: in vivo, 336 h; method in brief: as §3
[11] = tested on: Staphylococcus aureus; experiment: Antimicrobial activity against Staphylococcus aureus isolate Ealing 23 after 24 hrs by broth microdilution method; assay type: functional; settings: isolate Ealing 23, 24 h; method in brief: as §1
[12] = tested on: Staphylococcus aureus; experiment: Antimicrobial activity against Staphylococcus aureus isolate OGA833 after 24 hrs by broth microdilution method; assay type: functional; settings: isolate OGA833, 24 h; method in brief: as §2
[13] = tested on: Staphylococcus aureus; experiment: Antimicrobial activity against Staphylococcus aureus isolate CARTER 37 after 24 hrs by broth microdilution method; assay type: functional; settings: isolate CARTER 37, 24 h; method in brief: as §1
[14] = tested on: Staphylococcus aureus; experiment: Antimicrobial activity against Staphylococcus aureus isolate F89 after 24 hrs by broth microdilution method; assay type: functional; settings: isolate F89, 24 h; method in brief: as §2
[15] = tested on: Streptococcus pneumoniae; experiment: Antimicrobial activity against Streptococcus pneumoniae ERY2 after 24 hrs by broth microdilution method; assay type: functional; settings: ERY2, 24 h; method in brief: as §2
[16] = biological target: hERG (KCNH2) (Homo sapiens, UniProt Q12809); experiment: Inhibition of human ERG at 1 uM
[17] = AUC (0 to t) in Sprague-Dawley rat at 25 mg/kg, po; assay type: ADME, organism-based; parameters: dose 25 mg/kg, route oral; settings: plasma
[18] = Volume of distribution at steady state in Sprague-Dawley rat at 5 mg/kg, iv; assay type: ADME, organism-based; parameters: dose 5 mg/kg, route intravenous; settings: in vivo, read-out: Vdss
[19] = tested on: Enterococcus faecalis; experiment: Antimicrobial activity against Enterococcus faecalis Isolate 1 after 24 hrs by broth microdilution method; assay type: functional; settings: Isolate 1, 24 h; method in brief: as §2
[20] = tested on: Enterococcus faecium; experiment: Antimicrobial activity against Enterococcus faecium X7501 after 24 hrs by broth microdilution method; assay type: functional; settings: X7501, 24 h; method in brief: as §2
[21] = tested on: Mus musculus; experiment: Acute toxicity in KM mouse assessed as heart abnormality at 250 mg/kg, iv measured for 14 days by necropsy; assay type: organism-based; parameters: dose 250 mg/kg, route intravenous; settings: in vivo, 336 h; method in brief: as §3
[22] = tested on: Staphylococcus aureus; experiment: Antimicrobial activity against Staphylococcus aureus isolate MILES HALL after 24 hrs by broth microdilution method; assay type: functional; method in brief: as §1
[23] = tested on: Staphylococcus aureus; experiment: Antimicrobial activity against Staphylococcus aureus isolate 934387 after 24 hrs by broth microdilution method; assay type: functional; settings: isolate 934387, 24 h; method in brief: as §1
[24] = tested on: Staphylococcus aureus; experiment: Antimicrobial activity against Staphylococcus aureus isolate 929035 after 24 hrs by broth microdilution method; assay type: functional; settings: isolate 929035, 24 h; method in brief: as §2
[25] = AUC (0 to infinity) in Sprague-Dawley rat at 25 mg/kg, po; assay type: ADME, organism-based; parameters: dose 25 mg/kg, route oral, time infinity; settings: plasma
[26] = tested on: Streptococcus pyogenes; experiment: Antimicrobial activity against Streptococcus pyogenes 1308007P after 24 hrs by broth microdilution method; assay type: functional; method in brief: as §2
[27] = Fraction unbound in CD1 mouse plasma at 2 uM by equilibrium dialysis; assay type: ADME, cell-free
Method in brief: (§5)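 Pooled CD-1 mouse plasma spiked to 2 µM final, equilibrium dialysis in triplicate against 100 mM PBS pH 7.4, 4 h at 37 °C with rotation; matrix-matched samples acetonitrile-precipitated, LC-MS/MS with internal standards. Unbound = free/total ×100; recovery = (free+total)/pre-dialysis ×100.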

[28] = Tmax in Sprague-Dawley rat at 25 mg/kg, po; assay type: ADME, organism-based; parameters: dose 25 mg/kg, route oral; settings: in vivo
[29] = tested on: Staphylococcus aureus; experiment: Antimicrobial activity against Staphylococcus aureus MRSA08-12 in peritonitis mouse model assessed as mortality of host at 2.5 mg/kg, iv as single dose relative to control; assay type: functional
Method in brief: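 KM outbred mice (20–25 g) inoculated intraperitoneally with a 90-to-100%-lethal dose (5 × 10^7 CFU/mL) of MRSA08-12 in 0.5 mL brain heart infusion broth with 5% mucin. Single i.v. dose in 20% DMSO, 0.1 mL; doses 1.25–20 mg/kg, 10 mice per dose. Cumulative mortality tracked daily for 14 days; ED50 by Bliss's method.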

[30] = tested on: Staphylococcus epidermidis; experiment: Antimicrobial activity against Staphylococcus epidermidis after 24 hrs by broth microdilution method; assay type: functional; method in brief: as §2
[31] = tested on: Staphylococcus aureus; experiment: Antimicrobial activity against Staphylococcus aureus MRSA08-12 in peritonitis mouse model assessed as mortality of host at 20 mg/kg, iv as single dose relative to control; assay type: functional; method in brief: as §4
[32] = tested on: Staphylococcus aureus; experiment: Antimicrobial activity against Staphylococcus aureus isolate CL 938 after 24 hrs by broth microdilution method; assay type: functional; settings: isolate CL 938, 24 h; method in brief: as §2
[33] = tested on: Haemophilus influenzae; experiment: Antimicrobial activity against Haemophilus influenzae H128 after 24 hrs by broth microdilution method; assay type: functional; settings: H128, 24 h; method in brief: as §2
[34] = tested on: Staphylococcus aureus; experiment: Antimicrobial activity against Staphylococcus aureus isolate RN1030 after 24 hrs by broth microdilution method; assay type: functional; settings: isolate RN1030, 24 h; method in brief: as §1
[35] = tested on: Staphylococcus aureus; experiment: Antimicrobial activity against Staphylococcus aureus isolate Ealing 32 after 24 hrs by broth microdilution method; assay type: functional; settings: isolate Ealing 32, 24 h; method in brief: as §2
[36] = tested on: Haemophilus influenzae; experiment: Antimicrobial activity against Haemophilus influenzae Q1 after 24 hrs by broth microdilution method; assay type: functional; settings: Q1, 24 h; method in brief: as §2
[37] = tested on: Staphylococcus aureus; experiment: Antimicrobial activity against Staphylococcus aureus isolate 934335 after 24 hrs by broth microdilution method; assay type: functional; settings: isolate 934335, 24 h; method in brief: as §2
[38] = Drug recovery in CD1 mouse plasma at 2 uM by equilibrium dialysis; assay type: ADME, cell-free; settings: read-out: Drug recovery; method in brief: as §5
[39] = tested on: Streptococcus pneumoniae; experiment: Antimicrobial activity against Streptococcus pneumoniae N1387 after 24 hrs by broth microdilution method; assay type: functional; settings: N1387, 24 h; method in brief: as §2

Chain of hERG (KCNH2) (Q12809 whole entry): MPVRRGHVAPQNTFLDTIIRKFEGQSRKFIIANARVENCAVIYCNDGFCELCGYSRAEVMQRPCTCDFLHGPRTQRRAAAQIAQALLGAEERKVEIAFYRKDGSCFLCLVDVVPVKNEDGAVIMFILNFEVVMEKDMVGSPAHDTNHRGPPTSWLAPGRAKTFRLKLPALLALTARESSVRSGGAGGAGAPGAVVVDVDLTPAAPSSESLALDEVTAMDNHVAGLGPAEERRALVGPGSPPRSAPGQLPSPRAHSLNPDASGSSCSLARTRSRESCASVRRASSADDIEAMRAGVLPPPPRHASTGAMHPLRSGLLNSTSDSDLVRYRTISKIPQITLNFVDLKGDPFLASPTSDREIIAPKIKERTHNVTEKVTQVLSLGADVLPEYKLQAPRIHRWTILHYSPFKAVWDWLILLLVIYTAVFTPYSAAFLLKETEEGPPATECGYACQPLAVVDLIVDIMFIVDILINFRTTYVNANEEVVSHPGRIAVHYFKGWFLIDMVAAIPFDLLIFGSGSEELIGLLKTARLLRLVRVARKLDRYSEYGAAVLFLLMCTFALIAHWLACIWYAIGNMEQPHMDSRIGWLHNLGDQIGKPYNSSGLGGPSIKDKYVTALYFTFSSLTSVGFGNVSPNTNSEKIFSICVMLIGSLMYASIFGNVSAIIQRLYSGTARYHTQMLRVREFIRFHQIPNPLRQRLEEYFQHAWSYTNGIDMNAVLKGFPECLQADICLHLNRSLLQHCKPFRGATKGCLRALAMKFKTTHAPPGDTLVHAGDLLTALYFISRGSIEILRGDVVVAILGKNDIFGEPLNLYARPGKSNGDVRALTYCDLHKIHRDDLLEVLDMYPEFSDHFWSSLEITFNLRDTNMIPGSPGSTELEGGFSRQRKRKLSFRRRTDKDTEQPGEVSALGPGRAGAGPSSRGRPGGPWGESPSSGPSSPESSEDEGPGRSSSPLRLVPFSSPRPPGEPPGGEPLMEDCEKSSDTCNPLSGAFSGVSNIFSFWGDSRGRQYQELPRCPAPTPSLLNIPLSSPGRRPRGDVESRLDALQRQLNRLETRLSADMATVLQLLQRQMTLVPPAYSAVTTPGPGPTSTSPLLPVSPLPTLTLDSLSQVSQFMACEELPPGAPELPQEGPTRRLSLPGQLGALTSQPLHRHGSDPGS

## CCCC[C@H](CN(O)C=O)C(=O)N1CC=C[C@H]1C(=O)Nc1ccc(F)c[n+]1[O-]
[1]
  MIC: 0.5 µg/mL (≈ 1.27 µM)
[2]
  MIC: ≤ 0.06 µg/mL
[3]
  Cmax: 1390 ng/mL
[4]
  Stability: Stable
[5]
  Activity: Non-toxic
[6]
  MIC: 1 µg/mL (≈ 2.54 µM)
[7]
  mortality at 10 mg/kg: 30%
[8]
  MIC: 0.25 µg/mL (≈ 0.634 µM)
[9]
  MIC: 2 µg/mL (≈ 5.07 µM)
[10]
  Activity: Non-toxic
[11]
  MIC: 0.5 µg/mL (≈ 1.27 µM)
[12]
  MIC: 0.5 µg/mL (≈ 1.27 µM)
[13]
  MIC: 0.5 µg/mL (≈ 1.27 µM)
[14]
  MIC: 1 µg/mL (≈ 2.54 µM)
[15]
  MIC: 1 µg/mL (≈ 2.54 µM)
[16]
  inhibition at 1 µM: 4.55%
[17]
  AUC(0-t): 3320 ng·h/mL
[18]
  Vd: 1.72 L/kg
[19]
  MIC: 4 µg/mL (≈ 10.1 µM)
[20]
  MIC: 2 µg/mL (≈ 5.07 µM)
[21]
  Activity: Non-toxic
[22]
  MIC: 0.5 µg/mL (≈ 1.27 µM)
[23]
  MIC: 0.5 µg/mL (≈ 1.27 µM)
[24]
  MIC: 1 µg/mL (≈ 2.54 µM)
[25]
  AUC(0-inf): 3390 ng·h/mL
[26]
  MIC: 2 µg/mL (≈ 5.07 µM)
[27]
  fraction unbound at 2 µM: 0.467
[28]
  Tmax: 41.3 min
[29]
  mortality at 2.5 mg/kg: 80%
[30]
  MIC: 1 µg/mL (≈ 2.54 µM)
[31]
  mortality at 20 mg/kg: 10%
[32]
  MIC: 1 µg/mL (≈ 2.54 µM)
[33]
  MIC: 2 µg/mL (≈ 5.07 µM)
[34]
  MIC: 0.5 µg/mL (≈ 1.27 µM)
[35]
  MIC: 0.25 µg/mL (≈ 0.634 µM)
[36]
  MIC: 1 µg/mL (≈ 2.54 µM)
[37]
  MIC: 0.25 µg/mL (≈ 0.634 µM)
[38]
  recovery at 2 µM: 91.2%
[39]
  MIC: 0.5 µg/mL (≈ 1.27 µM)
